ChEMBL document CHEMBL3120089, “Indoloditerpenes from a marine-derived fungal strain of Dichotomomyces cejpii with antagonistic activity at GPR18 and cannabinoid receptors” (J Nat Prod, 2014)
Activity calls are given as the source filed them. No cut-off for these calls is given here.

Key:
[1] = Solubility of the compound in water; type: physicochemical; details: buffer
L6 = assay: Cytotoxicity against rat L6 cells assessed as growth inhibition after 70 hrs by Alamar Blue assay; type: cell-based; details: L6, 70 h
Cannabinoid receptor 2 [2] = target: T1, Cannabinoid receptor 2 (Homo sapiens, UniProt P34972); assay: Antagonist activity at human CB2 receptor expressed in CHO cells assessed as inhibition of forskolin-induced cAMP accumulation incubated for 5 mins followed by forskolin challenge measured after 15 mins by liquid scintillation counting analysis in presence of [3H]cAMP; type: functional, cell-based
T1 sequence (P34972 whole entry): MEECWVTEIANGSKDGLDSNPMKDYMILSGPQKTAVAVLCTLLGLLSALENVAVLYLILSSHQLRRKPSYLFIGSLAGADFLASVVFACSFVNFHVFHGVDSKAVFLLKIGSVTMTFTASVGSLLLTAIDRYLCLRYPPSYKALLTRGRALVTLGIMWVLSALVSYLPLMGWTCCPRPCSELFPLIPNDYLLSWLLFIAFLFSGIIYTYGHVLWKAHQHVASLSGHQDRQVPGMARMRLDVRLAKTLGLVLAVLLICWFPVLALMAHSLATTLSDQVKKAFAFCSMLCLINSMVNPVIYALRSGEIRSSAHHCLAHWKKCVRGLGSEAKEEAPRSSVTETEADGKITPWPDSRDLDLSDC
In short: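 CHO cells stably expressing human CB2; adenylate cyclase inhibition measured as intracellular cAMP, quantified by a cAMP competition binding assay; three independent experiments in duplicate.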

[3] = target: T2, G-protein coupled receptor 55 (Homo sapiens, UniProt Q9Y2T6); assay: Antagonist activity at human GPR55 expressed in CHO cells assessed as inhibition of LPI-mediated beta-arrestin recruitment after 90 mins by beta-galactosidase reporter gene assay; type: cell-based
T2 sequence (Q9Y2T6 whole entry): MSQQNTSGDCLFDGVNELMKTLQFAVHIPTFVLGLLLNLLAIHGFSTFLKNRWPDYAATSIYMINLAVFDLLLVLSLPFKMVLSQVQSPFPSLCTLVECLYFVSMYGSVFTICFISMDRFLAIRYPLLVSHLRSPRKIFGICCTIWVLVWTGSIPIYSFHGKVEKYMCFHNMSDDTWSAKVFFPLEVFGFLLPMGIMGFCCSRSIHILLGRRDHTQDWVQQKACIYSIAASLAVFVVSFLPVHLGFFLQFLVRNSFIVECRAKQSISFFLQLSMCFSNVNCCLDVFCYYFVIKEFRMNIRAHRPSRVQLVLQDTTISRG
In short: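 CHO cells stably expressing GPR55; PathHunter β-galactosidase complementation. 20,000 cells/well seeded in Opti-MEM with 2% FCS and selection antibiotics, 24 h at 37 °C. Compounds added in PBS with 10% DMSO and 0.1% BSA, 90 min at 37 °C, against a constant 1 μM LPI. Galacton-Star/Emerald-II lysis reagent for 60 min at rt, then luminescence read. IC50 from three independent experiments in duplicate.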

[4] = target: T2, G-protein coupled receptor 55; assay: Antagonist activity at human GPR55 expressed in CHO cells assessed as inhibition of LPI-mediated beta-arrestin recruitment at 10 uM after 90 mins by beta-galactosidase reporter gene assay relative to control; type: cell-based
In short: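 PathHunter β-galactosidase β-arrestin assay in CHO cells stably expressing GPR55. Cells incubated 24 h at 37 °C before use. Screening at 10 μM compound against 1 μM LPI, 90 min at 37 °C. Chemiluminescent Galacton-Star detection for 60 min at rt. Result given as % inhibition; three independent experiments in duplicate.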

[5] = target: T3, N-arachidonyl glycine receptor (Homo sapiens, UniProt Q14330); assay: Antagonist activity at human GPR18 expressed in CHO cells assessed as inhibition of […] uM THC-mediated beta-arrestin recruitment after 90 mins by beta-galactosidase reporter gene assay; type: cell-based
T3 sequence (Q14330 whole entry): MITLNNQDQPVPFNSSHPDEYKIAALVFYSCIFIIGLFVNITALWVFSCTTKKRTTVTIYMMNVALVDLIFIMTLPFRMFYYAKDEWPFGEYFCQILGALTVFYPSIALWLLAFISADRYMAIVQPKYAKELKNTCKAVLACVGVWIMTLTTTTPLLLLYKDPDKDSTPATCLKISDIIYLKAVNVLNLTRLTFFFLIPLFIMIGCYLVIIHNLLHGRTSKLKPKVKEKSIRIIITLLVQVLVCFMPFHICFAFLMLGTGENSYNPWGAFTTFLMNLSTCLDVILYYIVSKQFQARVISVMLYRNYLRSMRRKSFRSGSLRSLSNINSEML

Cannabinoid receptor 2 [6] = target: T1, Cannabinoid receptor 2; assay: Displacement of [3H]-CP55940 from human CB2 receptor expressed in CHO cells; type: cell-based
In short: (§1)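 Competition binding against agonist radioligand [3H]CP55,940 at CB1 or CB2 receptors. Compound stocks in DMSO, final DMSO 2.5%. Ki from concentration–inhibition curves; three independent experiments in duplicate.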

Cannabinoid receptor 1 = Cannabinoid receptor 1 (Homo sapiens, UniProt P21554); assay: Displacement of [3H]-CP55940 from human CB1 receptor expressed in CHO cells; type: cell-based; details: for inhibition: concentration not given here; in short: as §1
Sequence of Cannabinoid receptor 1 (P21554 whole entry): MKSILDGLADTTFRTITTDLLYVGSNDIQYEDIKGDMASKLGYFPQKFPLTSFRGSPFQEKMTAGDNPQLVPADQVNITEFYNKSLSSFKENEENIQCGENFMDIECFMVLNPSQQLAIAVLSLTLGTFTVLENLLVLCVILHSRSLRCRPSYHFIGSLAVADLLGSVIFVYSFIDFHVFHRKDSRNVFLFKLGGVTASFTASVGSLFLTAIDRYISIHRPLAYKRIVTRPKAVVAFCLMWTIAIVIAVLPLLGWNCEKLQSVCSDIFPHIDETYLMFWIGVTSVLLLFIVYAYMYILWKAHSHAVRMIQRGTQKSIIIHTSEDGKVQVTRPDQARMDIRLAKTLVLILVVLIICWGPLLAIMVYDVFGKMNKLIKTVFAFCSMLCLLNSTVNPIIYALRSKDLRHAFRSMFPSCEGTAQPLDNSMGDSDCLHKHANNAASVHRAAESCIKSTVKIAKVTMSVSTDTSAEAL

[7] = target: T3, N-arachidonyl glycine receptor; assay: Inverse agonist activity at human GPR18 expressed in CHO cells assessed as inhibition of 7.5 uM THC-mediated beta-arrestin recruitment after 90 mins by beta-galactosidase reporter gene assay; type: cell-based

CC(C)=CCC[C@]1(C)[C@@H](O[C@@H]2O[C@H](CO)[C@@H](O)[C@H](O)[C@@H]2O)CC[C@@]2(C)[C@H]1CC[C@H]1Cc3c([nH]c4ccccc34)[C@@]12C
solubility [1]: soluble
IC50 (L6): 58 µM
inhibition (Cannabinoid receptor 2 [2]): Active
IC50 [3]: > 10 µM
inhibition [4]: 13%
IC50 [5]: > 10 µM
Ki (Cannabinoid receptor 2 [6]): 10.6 µM
Ki (Cannabinoid receptor 1): 10.6 µM
inhibition (Cannabinoid receptor 1): 30%

COC(C)(C)/C=C/C[C@]1(C)[C@@H](O)CC[C@@]2(C)[C@H]1CC[C@H]1Cc3c([nH]c4ccccc34)[C@@]12C
IC50 [3]: > 10 µM
inhibition [4]: 31%
IC50 [7]: 13.4 µM
Ki (Cannabinoid receptor 2 [6]): > 10 µM
inhibition (Cannabinoid receptor 2 [6]; concentration not given here): 33%
Ki (Cannabinoid receptor 1): > 10 µM
inhibition (Cannabinoid receptor 1): 39%

CC(C)=C[C@H]1C[C@]2(C)[C@H](CC[C@@]3(C)[C@H]2CC[C@H]2Cc4c([nH]c5ccccc45)[C@@]23C)O1
IC50 [3]: > 10 µM
inhibition [4]: 0%
IC50 [7]: 9.91 µM
Ki (Cannabinoid receptor 2 [6]): 4.76 µM
Ki (Cannabinoid receptor 1): 4.4 µM

CC(C)=CCC[C@]1(C)[C@@H](O)CC[C@@]2(C)[C@H]1CC[C@H]1Cc3c([nH]c4ccccc34)[C@@]12C [EMINDOLE SB]
IC50 [3]: > 10 µM
inhibition [4]: 12%
IC50 [5]: > 10 µM
Ki (Cannabinoid receptor 2 [6]): 2.24 µM
Ki (Cannabinoid receptor 1): 7.05 µM
